The structures appear in SMILES notation. The source made the active and inactive calls. The calls are words filed in the database; no cut-off is given here.

The species named for data set [1] is Cavia porcellus. The data set can be described thus: Potency expressed as EC30 for the negative chronotropic activity. Format: functional.
The subject of data set [2] is K562. The data set can be described thus: Potency that causes a half maximal increase in nuclear concentration of pirarubicin. Format: functional, Homo sapiens.
For data set [3], the species on record is Cavia porcellus. The data set can be described thus: Potency expressed as EC50 for the negative inotropic activity. In kind it is functional.
Data set [4] has as its system K562. The data set can be described thus: The efficacy in reverting MDR was evaluated on human erythroleukemia K-562 cell line. In kind it is functional. An outline of the steps:
(§1)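 Doxorubicin-resistant and sensitive K 562 cells in exponential growth were used in pH 7.25 HEPES buffer at 37 °C in quartz cuvettes. Pirarubicin uptake was followed as the fall in fluorescence at 590 nm (ex 480 nm). Steady-state nuclear pirarubicin was measured across a range of inhibitor concentrations. α = (CnRi − CnRo)/(CnS − CnRo); αmax is the maximal α, and [i]0.5 is the concentration giving α = 0.5 (mean ± SEM).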

Data set [5] is filed under the species Cavia porcellus. The data set can be described thus: Decrease in developed tension of the left atrium of guinea pig expressed as the negative inotropy. Format: functional, Cardiac atrium. Also noted: concentration or dose not given beside the values. In short, it runs like this: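 Isolated guinea pig left atrium, electrically driven at 1 Hz. Read-out is the fall in developed tension at 5 × 10^-5 M, given as percent change from control (n = 5-6).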

For data set [6], the species on record is Cavia porcellus. The data set can be described thus: Percent inhibition of calcium-induced contraction on K+ depolarized guinea pig aortic strip. Format: functional, Aorta. Details: concentration or dose not given beside the values.
The species entered for data set [7] is Cavia porcellus. The data set can be described thus: Decrease in atrial rate of the right atrium of guinea pig expressed as the negative chronotropy. Also noted: concentration or dose not given beside the values.
The species entered for data set [8] is Cavia porcellus. The data set can be described thus: Potency expressed as IC50 for the vasorelaxant activity. In kind it is functional.
Data set [9] has as its system K562. The data set can be described thus: Percentage of the dead cells of K-562 cells was determined for the compound. In kind it is ADME, cell-based. The settings on record: human. In short, it runs like this: (§2)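 Doxorubicin-resistant K 562 cells were exposed to compound at 1 µM, and viability was scored by trypan blue exclusion. Dead cells above 20% counted as toxic.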

The species entered for data set [10] is Cavia porcellus. The data set can be described thus: Potency expressed as EC50 for the negative inotropic activity; 'i' means Inactive. Format: functional.
Data set [11] concerns K562. The data set can be described thus: percentage of the dead cells of K-562 cells was determined for the concentration of 1 uM of the compound. In kind it is ADME, cell-based. As to conditions: human, k562, 1 µM. An outline of the steps: as §2
For data set [12], the species on record is Cavia porcellus. The data set can be described thus: Potency expressed as IC50 for the vasorelaxant activity; 'i' means inactive. Format: functional.
Data set [13] relates to K562. The data set can be described thus: The efficacy in reverting MDR was evaluated on erythroleukemia K-562 cell line. In kind it is functional, Homo sapiens. An outline of the steps: as §1
Data set [14] is filed under the species Cavia porcellus. Kind of data set: Potency expressed as EC30 for the negative chronotropic activity; 'i' means Inactive. In kind it is functional.
Data set [15] is filed under the species Cavia porcellus. The data set can be described thus: Potency expressed as IC50 for the vasorelaxant activity. Format: functional.
For data set [16], the species on record is Cavia porcellus. The data set can be described thus: Potency expressed as EC30 for the negative chronotropic activity. In kind it is functional.
For data set [17], the species on record is Cavia porcellus. The data set can be described thus: Decrease in developed tension of the right atrium of guinea pig expressed as the negative chronotropy. In kind it is functional, Cardiac atrium. Also noted: scale not given: the % may be the effect or the level left. In short, it runs like this:
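Spontaneously beating isolated guinea pig right atrium. Read-out is the fall in atrial rate at 5 × 10^-5 M (10^-5 M for some compounds), given as percent change from control (n = 7-8).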

In data set [18] the test system is K562. Kind of data set: Potency that causes half maximal increase in nuclear concentration of pirarubicin; 'i' means Inactive. As to conditions: Homo sapiens. In kind it is functional, cell-based. An outline of the steps: as §1

With `COc1ccc(C(C#N)(CC#CCNCC(c2ccccc2)c2ccccc2)C(C)C)cc1OC.Cl` (centres undefined), the concentration for an effect of 30% (EC30) (usually the concentration needed for an effect of 30%) in data set [1] stood at 0.83 µM. In addition, in data set [2], the Potency is 0.1 µM. Moreover, a half-maximal effect in data set [3] (EC50) was put at 1.06 µM. In addition, the Alpha max in data set [4] was found to be 0.7. For the same molecule, the results for the Activity in [5], in [6] and in data set [7] were 61%, 54% and 67%, respectively. In addition, the IC50 (usually the concentration that inhibits the measured activity by half) in data set [8] worked out at 4.12 µM. In addition, the Dead cells in data set [9] stood at 20%.
In [1], `C=CCNc1nc(NCC=C)nc(N2CCC(NCCCC(C#N)(c3ccc(OC)c(OC)c3)C(C)C)CC2)n1.Cl` (centres undefined) came in with an EC30 of 1.75 µM. In addition, in data set [2], the Potency came out at 1.6 µM. Moreover, the Alpha max in data set [4] is on record as 0.9. Also, the Activity in data set [5] came out at 39%; in data set [6] it was 62%; in data set [7] it was 87%. In addition, the EC50 (in general, the midpoint of the concentration-response curve) in data set [10] is given as “Not Active”. Also, the IC50 in data set [8] was 3.45 µM. The same molecule displayed a Dead cells in [9] of 0%.
Molecule `Cl.N#CC(CCCNCc1c2ccccc2cc2ccccc12)(c1ccccc1)c1ccccc1` had a Dead cells in data set [11] of 20%. In data set [1], this molecule showed an EC30 of 0.66 µM. Besides, the Potency in data set [2] was 0.5 µM. Moreover, the IC50 result in data set [12] is recorded as “Inactive”. Moreover, the Activity was determined as 48% in [5], 6% in [6] and 67% in data set [7]. The EC50 result in [10] is recorded as “Not Active”. In addition, in [13], the Alpha max is on record as 0.7.
Regarding `COc1ccc(C(C#N)(CCCNC2c3ccccc3-c3ccccc32)C(C)C)cc1OC.Cl` (centres undefined), the EC30 in data set [1] is 0.65 µM. For the same molecule, the Potency in [2] came to 0.25 µM. Also, the 50% inhibitory concentration (IC50) entry in data set [12] is “Inactive”. In [4], the Alpha max is given as 0.8. The Activity was 33% in data set [5], 46% in [6] and 74% in [7]. Also, the EC50 entry in data set [10] is recorded as “Not Active”. Moreover, the Dead cells in data set [9] is on record as 0%.
In data set [1], `Cl.N#CC(CCCNC12CC3CC(CC(C3)C1)C2)(c1ccccc1)c1ccccc1` displayed an EC30 of 1.26 µM. The Potency in data set [2] stood at 0.5 µM. This molecule also had an EC50 in [3] of 1.03 µM. For the same molecule, the Alpha max in data set [4] worked out at 0.8. Further, the Activity in data set [5] is 80%; in data set [6], 55%; in data set [7], 69%. The molecule further showed an IC50 in data set [8] of 3.49 µM. Further, the Dead cells in [9] turned out to be 0%.
Turning to `Cl.N#CC(CCCNC(c1ccccc1)c1ccccc1)(c1ccccc1)c1ccccc1`, the Dead cells in data set [11] was 2%. The same molecule had a Potency in [2] of 2 µM. Moreover, in data set [14], the EC30 result was “inactive”. In addition, the EC50 in data set [3] was determined as 0.38 µM. Also, the IC50 result in data set [12] is “Inactive”. Besides, the Activity is 94% in [5], 15% in data set [6] and 28% in data set [7]. For the same molecule, in data set [13], the Alpha max stood at 0.5.
Consider `COc1ccc(C(C#N)(CCCNC23CC4CC(CC(C4)C2)C3)C(C)C)cc1OC.Cl` (centres undefined), for which, in [15], the IC50 was determined as 7.15 µM. Moreover, the Potency in data set [2] came to 2 µM. In data set [4], this molecule yielded an Alpha max of 0.7. The Activity in [5] was determined as 45%; in [6] it was 81%; in [7] it was 80%. Besides, in data set [10], the EC50 entry is reported as “Not Active”. For the same molecule, the Dead cells in [9] is recorded as 0%. The same molecule had a concentration for an effect of 30% (EC30) in [16] of 1.7 µM.
As to `CN(CCCC(C#N)(c1ccccc1)c1ccccc1)Cc1c2ccccc2cc2ccccc12.Cl`, the Dead cells in data set [11] was 0%. The same molecule returned a Potency in data set [2] of 2.1 µM. Also, the EC30 result in [14] was “inactive”. In data set [3], this molecule came in with an EC50 of 0.89 µM. Also, in data set [12], the IC50 result is “Inactive”. The Activity in [5] turned out to be 70%; in data set [6], 10%; in [7], 22%. The same molecule registered an Alpha max in data set [13] of 0.8.
As to `COc1ccc(C(C#N)(CC#CCNCc2c3ccccc3cc3ccccc23)C(C)C)cc1OC.Cl` (centres undefined), the Dead cells in data set [11] is 15%. In [2], this molecule yielded a Potency of 2 µM. In [14], the EC30 entry is “inactive”. In data set [3], this molecule displayed an EC50 of 1.04 µM. In data set [12], the IC50 entry is recorded as “Inactive”. Moreover, the Activity in data set [5] is reported as 74%; in data set [6], 12%; in data set [7] it was 34%. The Alpha max in data set [13] is 0.7.
For `COc1ccc(C(C#N)(CC#CCNCc2cc3ccccc3c3ccccc23)C(C)C)cc1OC.Cl` (centres undefined), the Dead cells in data set [11] is given as 20%. Besides, in [2], the Potency is 0.5 µM. Besides, in data set [14], the EC30 result is “inactive”. The concentration giving a half-maximal response (EC50) in data set [3] turned out to be 1.29 µM. Moreover, in data set [12], the IC50 result is “Inactive”. Besides, the Activity was 88% in data set [5], 10% in [6] and 31% in data set [7]. In addition, the Alpha max in data set [13] worked out at 0.5.
With `COc1ccc(C(C#N)(CC#CCN(C)CC23CC4CC(CC(C4)C2)C3)C(C)C)cc1OC.Cl` (centres undefined), in data set [1], the EC30 came out at 0.24 µM. In data set [2], this molecule showed a Potency of 1.3 µM. In addition, the EC50 in data set [3] worked out at 1.16 µM. Further, the Alpha max in data set [4] is reported as 0.8. Besides, the Activity is on record as 77% in [5], 65% in data set [6] and 92% in data set [7]. In data set [8], this molecule returned a half-inhibitory concentration (IC50) of 3.42 µM. The same molecule displayed a Dead cells in data set [9] of 0%.
On to `COc1ccc(C(C#N)(CCCN(C)Cc2c3ccccc3cc3ccccc23)C(C)C)cc1OC.Cl` (centres undefined), for which the Potency in data set [2] turned out to be 2.5 µM. Also, the EC30 entry in [14] is “inactive”. Further, the EC50 in data set [3] came out at 0.65 µM. Further, the IC50 result in data set [12] was “Inactive”. The Alpha max in data set [4] is listed as 0.5. For the same molecule, the values for the Activity in [5], in [6] and in data set [17] were 85%, 9% and 19%, respectively. The molecule further showed a Dead cells in data set [9] of 3%.
`COc1ccc(C(C#N)(CCCN(C)C2c3ccccc3-c3ccccc32)C(C)C)cc1OC.Cl` (centres undefined) yielded a Potency in data set [2] of 1 µM. Further, the EC30 entry in [14] is “inactive”. Further, the IC50 result in data set [12] is “Inactive”. In data set [4], this molecule had an Alpha max of 0.8. The results for the Activity in data set [5], in data set [6] and in data set [7] were 36%, 15% and 26%, respectively. For the same molecule, the EC50 entry in data set [10] is “Not Active”. The molecule further came in with a Dead cells in data set [9] of 0%.
Consider `COc1ccc(C(C#N)(CCCN(C)C23CC4CC(CC(C4)C2)C3)C(C)C)cc1OC.Cl` (centres undefined), for which the EC30 in data set [1] was determined as 0.91 µM. The molecule further returned an EC50 in data set [3] of 3.99 µM. Besides, the results for the Activity in data set [5], in data set [6] and in data set [7] were 80%, 65% and 81%, respectively. In [8], the midpoint of inhibition, the IC50, lay at 3.8 µM. For the same molecule, the Potency entry in data set [18] was “inactive”.

(Values after ChEMBL document CHEMBL1132206, “Design, synthesis, and in vitro activity of catamphiphilic reverters of multidrug resistance: discovery of a selective, highly efficacious chemosensitizer with potency in the nanomolar range” (J Med Chem, 1999).)
